Test results from ChEMBL document CHEMBL4680257, “Discovery of novel NF-кB inhibitor based on scaffold hopping: 1,4,5,6,7,8-hexahydropyrido[4,3-d]pyrimidine” (Eur J Med Chem, 2020).
Calls of active or inactive are those of the source. No cut-off for these calls is given here.

Columns and labels:
RAW264.7 [1] = test: Antiinflammatory activity against mouse RAW264.7 cells assessed as LPS-induced IL-6 at 5 uM pretreated for 2 hrs followed by LPS stimulation and measured after 22 hrs by ELISA relative to control (reference value: 0 %); assay type: functional; conditions: time 24 hrs
RAW264.7 [2] = test: Inhibition of NF-kappaB in mouse RAW264.7 cells assessed as reduction in LPS-induced p65 phosphorylation incubated for 1 hr followed by LPS stimulation and measured after 30 mins by Western blot analysis; assay type: cell-based; conditions: dose 1-4 µM
Outline: (§1)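 RAW264.7 incubated 1 h with compound (1.0, 2.0, 4.0 µM), then LPS 1.0 µg/mL for 30 min before extraction. Lysates blotted to nitrocellulose and probed overnight at 4 °C for total and phospho forms of p65, IκBα, Akt, ERK1/2, JNK and p38; secondary antibody 2 h at room temperature. ECL detection, normalized to GAPDH, mean ± SD of triplicate tests.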

RAW264.7 [3] = test: Inhibition of NF-kappaB in mouse RAW264.7 cells assessed as reduction in LPS-induced IkappaBalpha phosphorylation incubated for 1 hr followed by LPS stimulation and measured after 30 mins by Western blot analysis; assay type: cell-based; conditions: dose 1-4 µM; outline: as §1
RAW264.7 [4] = test: Antiinflammatory activity against mouse RAW264.7 cells assessed as LPS-induced TNF-alpha at 5 uM pretreated for 2 hrs followed by LPS stimulation and measured after 22 hrs by ELISA (reference value: 0 %); assay type: functional; conditions: time 24 hrs
HepG2 [5] = test: Induction of apoptosis in human HepG2 cells incubated for 24 hrs by annexin V-FITC and PI staining based flow cytometry analysis; assay type: functional, cell-based; conditions: dose 1-4 µM
Outline: (§2)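 Cells seeded at 2×10^5 per well and treated 24 h with 1.0, 2.0 or 4.0 µM, or DMSO. Harvested, washed twice in cold PBS, resuspended at 1×10^5 cells/mL in buffer. Stained with Annexin V-FITC plus propidium iodide for 15 min at room temperature in the dark, then analysed by flow cytometry.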

HepG2 [6] = test: Induction of apoptosis in human HepG2 cells assessed as early apoptotic cells at 4 uM incubated for 24 hrs by annexin V-FITC and PI staining based flow cytometry analysis (reference value: 0.2 %); assay type: functional; outline: as §2
HepG2 [7] = test: Inhibition of NF-kappaB in human HepG2 cells assessed as reduction in TNFalpha-induced p65 nuclear translocation at 4 uM pretreated with LPS for 15 mins followed by compound addition and measured after 2 hrs by DAPI staining based fluorescence microscopy; assay type: cell-based; conditions: time 135.0 min, in the assay text read “pretreated with TNF-alpha” for “pretreated with LPS”
Outline: (§3)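 HepG2 exposed to TNF-α (10 ng/mL) for 15 min, then 4.0 µM compound for 2 h. Fixed at room temperature and blocked with 3% BSA. Anti-p65 (1:200) overnight at 4 °C, then secondary (1:200) for 30 min at room temperature. Nuclei stained with DAPI; p65 location imaged on a high-content fluorescence system. Repeated three times.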

HepG2 [8] = test: Induction of apoptosis in human HepG2 cells assessed as early apoptotic cells at 1 uM incubated for 24 hrs by annexin V-FITC and PI staining based flow cytometry analysis (reference value: 0.2 %); assay type: functional; outline: as §2
RAW264.7 [9] = test: Inhibition of NF-kappaB in mouse RAW264.7 cells assessed as reduction in LPS-induced p65 nuclear translocation at 4 uM pretreated with LPS for 15 mins followed by compound addition and measured after 2 hrs by DAPI staining based fluorescence microscopy; assay type: cell-based; conditions: time 135.0 min
Outline: as §3, with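 “RAW264.7” for “HepG2”, “LPS (1 µg/mL)” for “TNF-α (10 ng/mL)”, “DAPI for 15 min;” for “DAPI; p65 location”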

HepG2 [10] = test: Induction of apoptosis in human HepG2 cells assessed as viable cells at 1 uM incubated for 24 hrs by annexin V-FITC and PI staining based flow cytometry analysis (reference value: 94.2 %); assay type: functional; conditions: read-out: Activity; outline: as §2
SMMC-7721 [11] = test: Induction of apoptosis in human SMMC-7721 cells assessed as viable cells at 4 uM incubated for 24 hrs by annexin V-FITC and PI staining based flow cytometry analysis (reference value: 93.3 %); assay type: functional; conditions: read-out: Activity; outline: as §2
RAW264.7 [12] = test: Inhibition of NF-kappaB in mouse RAW264.7 cells assessed as reduction in LPS-induced ERK phosphorylation at 1 to 4 uM incubated for 1 hr followed by LPS stimulation and measured after 30 mins by Western blot analysis; assay type: cell-based; conditions: dose 1-4 µM; outline: as §1
RAW264.7 [13] = test: Inhibition of NF-kappaB in mouse RAW264.7 cells assessed as reduction in LPS-induced JNK phosphorylation at 1 to 4 uM incubated for 1 hr followed by LPS stimulation and measured after 30 mins by Western blot analysis; assay type: cell-based; conditions: dose 1-4 µM; outline: as §1
HepG2 [14] = test: Induction of apoptosis in human HepG2 cells assessed as necrotic cells at 1 uM incubated for 24 hrs by annexin V-FITC and PI staining based flow cytometry analysis (reference value: 0.8 %); assay type: functional; outline: as §2
RAW264.7 [15] = test: Inhibition of NF-kappaB in mouse RAW264.7 cells assessed as reduction in LPS-induced p65 nuclear translocation at 4 uM pretreated with LPS for 15 mins followed by compound addition and measured after 2 hrs by DAPI staining based fluorescence microscopy; conditions: time 135.0 min
SMMC-7721 [16] = test: Induction of apoptosis in human SMMC-7721 cells assessed as late apoptotic cells at 1 uM incubated for 24 hrs by annexin V-FITC and PI staining based flow cytometry analysis (reference value: 5.4 %); assay type: functional; outline: as §2
HepG2 [17] = test: Cytotoxicity against human HepG2 cells assessed as reduction in cell viability incubated for 24 hrs by MTT assay; assay type: functional, cell-based; conditions: HepG2, 24 h
Outline: (§4)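 Cells kept at 37 °C in 5% CO₂. HepG2 grown in DMEM with 10% serum; HHL-5, LO2 and SMMC-7721 in 1640 medium with 10% serum. Seeded, grown 24 h, then exposed 24 h to 10, 5, 2.5, 1.25, 0.625 and 0.3125 µg/mL. MTT (5 mg/mL) added for 4 h at 37 °C; formazan dissolved in DMSO, OD read at 570 nm. IC50 averaged from three replicates.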

[18] = Cytotoxicity against human HHL-5 cells assessed as reduction in cell viability incubated for 24 hrs by MTT assay; assay type: cell-based; conditions: HHL-5, 24 h; outline: as §4
SMMC-7721 [19] = test: Induction of apoptosis in human SMMC-7721 cells assessed as early apoptotic cells at 4 uM incubated for 24 hrs by annexin V-FITC and PI staining based flow cytometry analysis (reference value: 0.3 %); assay type: functional; outline: as §2
HepG2 [20] = test: Induction of apoptosis in human HepG2 cells assessed as increase in Caspase-3 expression incubated for 24 hrs by Western blot analysis; assay type: functional, cell-based; conditions: dose 1-4 µM
Outline: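 HepG2 exposed to 1.0, 2.0 or 4.0 µM for 24 h. Lysates separated by electrophoresis and blotted onto nitrocellulose. Probed overnight at 4 °C with anti-Bcl-2, anti-BAX or anti-cleaved caspase-3, then 2 h at room temperature with anti-mouse/rabbit IgG. ECL detection, GAPDH as loading control; quantified from more than three separate experiments.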

HepG2 [21] = test: Induction of apoptosis in human HepG2 cells assessed as late apoptotic cells at 1 uM incubated for 24 hrs by annexin V-FITC and PI staining based flow cytometry analysis (reference value: 4.8 %); assay type: functional; outline: as §2

**Q.** Which inhibition at 5 µM (RAW264.7 [1]) does the source give for `Cl.NC1=NC(c2cccc(F)c2)C2=C(N1)/C(=C/c1cccc(F)c1)CN(S(=O)(=O)c1ccc(C(F)(F)F)cc1)C2` (stereo unspecified) here?
**A.** Its inhibition at 5 µM is 86.8%.

**Q.** What about the inhibition (RAW264.7 [2]) of the same molecule?
**A.** Its inhibition is “Dose-dependent effect”.

**Q.** What about the inhibition (RAW264.7 [3]) of the same molecule?
**A.** The inhibition was “Dose-dependent effect”.

**Q.** What about the inhibition at 5 µM (RAW264.7 [4]) of the same molecule?
**A.** Its inhibition at 5 µM is 88.5%.

**Q.** And the Activity (HepG2 [5])?
**A.** Its Activity is “Dose-dependent effect”.

**Q.** And the Activity (HepG2 [6])?
**A.** The Activity was 49.8%.

**Q.** What about the inhibition (HepG2 [7]) of the same molecule?
**A.** The inhibition was “Active”.

**Q.** And the Activity (HepG2 [8])?
**A.** The Activity was 53.4%.

**Q.** And the inhibition (RAW264.7 [9])?
**A.** Its inhibition is “Active”.

**Q.** And the viability at 1 µM (HepG2 [10])?
**A.** The viability at 1 µM was 35.3%.

**Q.** What about the viability at 4 µM (SMMC-7721 [11]) of the same molecule?
**A.** The viability at 4 µM was 66.5%.

**Q.** And the inhibition (RAW264.7 [12])?
**A.** The inhibition was “Active”.

**Q.** What about the inhibition (RAW264.7 [13]) of the same molecule?
**A.** The inhibition was “Active”.

**Q.** What about the Activity (HepG2 [14]) of the same molecule?
**A.** Its Activity is 0.8%.

**Q.** What about the inhibition (RAW264.7 [15]) of the same molecule?
**A.** Its inhibition is “Active”.

**Q.** What about the Activity (SMMC-7721 [16]) of the same molecule?
**A.** The Activity was 15.1%.

**Q.** And the IC50 (HepG2 [17])?
**A.** Its IC50 is 2.1 µM.

**Q.** What about the IC50 [18] of the same molecule?
**A.** The IC50 was 28.8 µM.

**Q.** And the Activity (SMMC-7721 [19])?
**A.** Its Activity is 11.4%.

**Q.** What about the Activity (HepG2 [20]) of the same molecule?
**A.** The Activity was “Dose-dependent effect”.

**Q.** What about the Activity (HepG2 [21]) of the same molecule?
**A.** The Activity was 10.5%.
